{"data": "Results of several laboratories", "target": "Dual specificity protein kinase TTK (TTK, Homo sapiens, UniProt P33981)", "Residues used in one study (P33981 1-857)": "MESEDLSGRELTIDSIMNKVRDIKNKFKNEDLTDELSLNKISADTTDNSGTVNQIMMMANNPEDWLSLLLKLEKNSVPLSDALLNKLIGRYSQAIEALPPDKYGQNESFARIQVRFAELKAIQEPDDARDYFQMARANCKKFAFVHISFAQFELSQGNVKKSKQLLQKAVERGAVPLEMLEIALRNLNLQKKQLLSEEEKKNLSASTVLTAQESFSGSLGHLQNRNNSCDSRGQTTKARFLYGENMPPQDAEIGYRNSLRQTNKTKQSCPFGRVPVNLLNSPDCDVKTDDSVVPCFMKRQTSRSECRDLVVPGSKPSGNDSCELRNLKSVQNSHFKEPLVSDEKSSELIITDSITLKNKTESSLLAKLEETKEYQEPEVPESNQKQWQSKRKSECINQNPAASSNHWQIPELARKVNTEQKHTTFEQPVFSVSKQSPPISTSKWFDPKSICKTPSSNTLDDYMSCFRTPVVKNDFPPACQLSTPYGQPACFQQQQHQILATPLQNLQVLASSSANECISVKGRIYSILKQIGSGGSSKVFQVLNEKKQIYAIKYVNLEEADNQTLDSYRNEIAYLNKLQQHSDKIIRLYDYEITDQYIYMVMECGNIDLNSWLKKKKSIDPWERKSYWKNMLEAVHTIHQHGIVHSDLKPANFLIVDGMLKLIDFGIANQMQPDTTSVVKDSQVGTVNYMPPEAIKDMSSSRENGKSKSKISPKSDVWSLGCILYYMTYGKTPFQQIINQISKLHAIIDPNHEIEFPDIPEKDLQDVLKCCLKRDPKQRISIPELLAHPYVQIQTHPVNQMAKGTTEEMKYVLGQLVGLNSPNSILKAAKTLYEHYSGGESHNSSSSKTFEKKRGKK", "note": "Compare with care: the assays were run in different laboratories."}
{"Structure (SMILES)": "Cn1c2c(Cl)c(Cl)ccc2c2cn[nH]c(=O)c21", "effect on": "thermal stability", "technique": "DSF", "concentration": "10 µM", "measurement": "ΔTm", "value": "0.6 °C"}
{"Structure (SMILES)": "CCCOc1ccc([C@H]2[C@H](C(=O)O)[C@@H](c3ccc4c(c3)OCO4)CN2CC(=O)Nc2c(CC)cccc2CC)cc1", "effect on": "cell-free assay", "technique": "competition with immobilised ligand", "concentration": "1 µM", "measurement": "remaining binding", "value": "94%"}
{"Structure (SMILES)": "Cn1c2c(c3ccc(Cl)c(Cl)c31)C(C#N)C1(CCCCC1)NC2=O (racemic)", "effect on": "thermal stability", "technique": "DSF", "concentration": "10 µM", "measurement": "ΔTm", "value": "0.7 °C"}
{"Structure (SMILES)": "CN1CC(Oc2cnc(C#N)cc2-c2ccn3nc(NC(=O)C4CC4)cc3c2)C1", "effect on": "enzyme activity", "action": "inhibitor", "concentration": "1 µM", "measurement": "inhibition", "value": "12%"}
{"Structure (SMILES)": "Cn1c2c(c3ccc(Cl)c(Cl)c31)C(C#N)C(C)(C)NC2=O (stereo not shown)", "effect on": "thermal stability", "technique": "DSF", "concentration": "10 µM", "measurement": "ΔTm", "value": "1.2 °C"}
{"Structure (SMILES)": "O=C1NC(=O)c2cc(Nc3ccc(F)cc3)c(Nc3ccc(F)cc3)cc21", "effect on": "cell-free assay", "concentration": "0.5 µM", "measurement": "remaining signal", "value": "95.4%"}
{"Structure (SMILES)": "FC(F)(F)c1ccc2c(c1)nc(-c1cccnc1)n2C1CC1", "effect on": "cell-free assay", "technique": "competition with immobilised ligand", "concentration": "1 µM", "measurement": "remaining binding", "value": "100%"}
{"Structure (SMILES)": "Oc1cccc(-c2nc(N3CCOCC3)c3oc4ncccc4c3n2)c1", "effect on": "enzyme activity", "action": "inhibitor", "concentration": "10 µM", "measurement": "remaining activity", "value": "66%"}
{"Structure (SMILES)": "Cc1ccc(C(=O)Nc2ccc(CN3CCN(C)CC3)c(C(F)(F)F)c2)cc1C#Cc1cnc2cccnn12", "effect on": "enzyme activity", "concentration": "23.5 nM", "measurement": "remaining activity", "value": "77%"}
{"Structure (SMILES)": "Cc1c[nH]c2nccc(Oc3c(F)cc(Nc4cc(Cl)nc(N)n4)cc3F)c12", "effect on": "cell-free assay", "technique": "competition with immobilised ligand", "concentration": "0.1 µM", "measurement": "remaining binding", "value": "96%"}
{"Structure (SMILES)": "CCN(CC)CCNC(=O)c1c(C)[nH]c(/C=C2\\C(=O)Nc3ccc(F)cc32)c1C", "effect on": "cell-free assay", "concentration": "0.5 µM", "measurement": "remaining signal", "value": "68%"}
{"Structure (SMILES)": "FC(F)(F)Oc1cccc(-c2cnc3ccc(-c4ccncc4)nn23)c1", "effect on": "enzyme activity", "action": "inhibitor", "technique": "radiometric", "concentration": "5 µM", "measurement": "activity vs control", "value": "67%"}
{"Structure (SMILES)": "N#CC1c2c([nH]c3c(Cl)c(Cl)ccc23)C(=O)NC12CCCCC2 (racemic)", "effect on": "thermal stability", "technique": "DSF", "concentration": "10 µM", "measurement": "ΔTm", "value": "0.9 °C"}
{"Structure (SMILES)": "C#Cc1cccc(Nc2ncnc3cc(OCCOC)c(OCCOC)cc23)c1", "effect on": "cell-free assay", "concentration": "0.5 µM", "measurement": "remaining signal", "value": "91.8%"}
{"Structure (SMILES)": "O=C(NS(=O)(=O)c1ccc(NCC2CCOCC2)c([N+](=O)[O-])c1)c1ccc(N2CCN(Cc3ccc(C(F)(F)F)cc3-c3ccc(Cl)cc3)CC2)cc1Oc1cnc2[nH]ccc2c1", "effect on": "cell-free assay", "technique": "competition with immobilised ligand", "concentration": "1 µM", "measurement": "remaining binding", "value": "100%"}
{"Structure (SMILES)": "CC(C)(C)c1nc(-c2cccc(NS(=O)(=O)c3c(F)cccc3F)c2F)c(-c2ccnc(N)n2)s1", "effect on": "enzyme activity", "action": "inhibitor", "technique": "radiometric", "concentration": "1 µM", "measurement": "remaining activity", "value": "92%"}
{"Structure (SMILES)": "O=C(Nc1cccnn1)N1CCC(=Cc2cccc(Oc3ccc(C(F)(F)F)cn3)c2)CC1", "effect on": "cell-free assay", "technique": "competition with immobilised ligand", "concentration": "1 µM", "measurement": "remaining binding", "value": "100%"}
{"Structure (SMILES)": "COc1cc(/C=C/C(=O)CC(=O)/C=C/c2ccc(O)c(OC)c2)ccc1O", "effect on": "enzyme activity", "action": "inhibitor", "concentration": "1 µM", "measurement": "activity vs control", "value": "51%"}
{"Structure (SMILES)": "Cc1nccc(COC(=O)N2C[C@@H]3[C@@H](CNC(=O)c4ccc5[nH]nnc5c4)[C@@H]3C2)n1", "effect on": "cell-free assay", "technique": "competition with immobilised ligand", "concentration": "1 µM", "measurement": "remaining binding", "value": "89%"}
{"Structure (SMILES)": "Cc1ccc(NC(=O)c2ccc(CN3CCN(C)CC3)cc2)cc1Nc1nc(-c2cccnc2)cs1", "effect on": "cell-free assay", "concentration": "0.5 µM", "measurement": "remaining signal", "value": "112%"}
{"Structure (SMILES)": "Cn1c(=O)n(-c2ccc(C(C)(C)C#N)cc2)c2c3cc(-c4cnc5ccccc5c4)ccc3ncc21", "effect on": "enzyme activity", "action": "inhibitor", "concentration": "10 µM", "measurement": "remaining activity", "value": "91%"}
{"Structure (SMILES)": "COc1cc(Nc2cnc(C#N)c(O[C@H](C)CN(C)C)n2)ncc1-c1cnn(C)c1", "effect on": "enzyme activity", "action": "inhibitor", "technique": "radiometric", "concentration": "10 µM", "measurement": "remaining activity", "value": "74%"}
